From the EternaBench riboswitch data

System: MS2 coat protein
Assay: apparent Kd, MS2 coat protein; higher = weaker binding; RNA-MaP array; FMN 200 µM where present
Outline: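 In 100 mM Tris-HCl pH 7.5, 80 mM KCl, 4 mM MgCl2, BSA, DTT, yeast tRNA and Tween-20, SNAP-549-labelled MS2 coat protein was titrated from 0.7 or 1.5 nM, doubling to 3 µM, over designs transcribed by stalled E. coli RNA polymerase on Illumina sequencing-chip clusters. This was done first without ligand, then with ligand held constant. After green signal was normalised to red-channel RNA signal and control-cluster median Fmax, the apparent Kd was taken as the median of filtered per-cluster binding-curve fits.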

[1] = designed as: OFF switch for flavin mononucleotide, no ligand
[2] = ligand present: flavin mononucleotide, designed as: OFF switch for flavin mononucleotide
[3] = designed as: ON switch for flavin mononucleotide, no ligand
[4] = ligand present: flavin mononucleotide, designed as: ON switch for flavin mononucleotide

Sequence | apparent Kd [1] | apparent Kd [2] | apparent Kd [3] | apparent Kd [4]
AAGAACUAAGGAUAUACAUGAGGAUCACCCAUGUCUUUUACAUGUUACUGGCCCGCAUGUAGAAGGUAGAAAAG | 78.6 nM | 135 nM | – | –
AACAUGAGGAUCACCCAUGUCCCACCAGAAGGCUGGCGGUCGUGAGAAAGGCCACGACAAAUAACAGAGGAUAUGGUGAAUGCA | – | – | 101 nM | 19.1 nM
UAGACGUUGCAGAAGGUUAUUUUUAUAACGUGCCACUUGACAUGAGGAUCACCCAUGUAAUUGAUGAAGGAUAUGCAACGGUAG | 6.34 nM | 5.83 nM | – | –
AUUAGUAUCUAGGAUAUCUAGUACAUAGUAUCUAGAGAAGGAGAUACAUGAGGAUCACCCAUGUUCUGUGAUCU | 204 nM | 44.4 nM | – | –
ACAUGAGGAUCACCCAUGUGAAAAGAAUGGCUGACACAGAGAUAGGAUAUAUGUGCAUAUCUAACGUAGAAGGGUCAUGACUGG | 33.3 nM | 36.4 nM | – | –
GUUUAUUAUUAGAAGGUGCCAGCGAGAGCUGCACAUGAGGAUCACCCAUGUUGUCGGUGACGACGCAAGGAUAUGGUGGUGGAU | – | – | 300 nM | 91.5 nM
CUAAAUCAUGUAGGAUAUGCAUGGCGAAGCUACGCAGAAGGACAUGAGGAUCACCCAUGUCUGUCCGACAGCGUACUGUCGGAC | 19.6 nM | 112 nM | – | –
AGUAAGAUGCAGAAGGUGUCAGCUAGUGCUACGACAUGAGGAUCACCCAUGUACUAGAAACAGUACAAGGAUAUGCAUCUUACA | – | – | 56.8 nM | 8.32 nM
UGGCUACAUGAGGAUCACCCAUGUCAGGAUAUGCCGUUGAAUUGACAUCAACGUACGGGUAGAAGGGACUGCGU | 39.5 nM | 38.8 nM | – | –
AACAAACAUGAGGAUCACCCAUGUCAGGAUAUGGCGGCUAGUGUGCCACCGUACACUACCAGAAGGGACUGGGU | 212 nM | 151 nM | – | –
GGGCGGAAUACAUGAGGAUCACCCAUGUCAGAAAGGGUAAUCAGAAGGUACUAUUAGAGAAAGAGUAAGGAUAUGAAUCCGCCC | – | – | 906 nM | 158 nM
AGUCGGAGCAGAGGAUAUAUACAUGAGGAUCACCCAUGUAAAUGAGUAAGCUGGAAACAGCAAGUAUAGAAGGCUGCUCCGACA | 18.2 nM | 35.1 nM | – | –
UCGAAAAUACAAGGAUAUCAAUUGUAGCUAAAUUCAACAUGAGGAUCACCCAUGUAACUAUGGAGUGAGAAGGUGUAGUAAUUU | – | – | 113 nM | 450 nM
UAUAUACAUGAGGAUCACCCAUGUGAGGAUAUGCUUUAUUAUUAUUAUUAUUAUUAUUGCAGAAGGUACAUUAU | 28.9 nM | 28.8 nM | – | –
GCGUACAUAUCAGGAUAUCAUUGAAUGGAUUAACACAGUGAAUACAUGAGGAUCACCCAUGUGCUUGAGAAGGGAUUACAACGC | 10.9 nM | 9.4 nM | – | –
CCGAUUAGCACAGGAUAUGGGAACUCGUAAUUCCCAGAAGGGUGAGCCAAUACAUGAGGAUCACCCAUGUGCGGUAGGUCGGGA | – | – | 40.5 nM | 51 nM
CUGAGCUGAGGAUAUACAUGAGGAUCACCCAUGUGUUGGAGCUUGCGUACAGGCAGAUGUAGAAGGCAGUUCGG | 23.6 nM | 88.2 nM | – | –
GGUUGGCGAGGAUAUACAUGAGGAUCACCCAUGUGGUCCUGCGAUAGAAUAGCCCUUUGUAGAAGGCGCGGGUC | 44 nM | 38 nM | – | –
AAAAAACAUGAGGAUCACCCAUGUGAGGAUAUGGAAAAAAAAAAAAAAAAAAAAAAAACCAGAAGGCACAAAAA | 92.6 nM | 60 nM | – | –
UGAUCUUACAUGAGGAUCACCCAUGUAGACCAGUAACUAACCAGAAGGCACGUAGAGUAAAACAGUGAGGAUAUGGAUGACAUA | – | – | 6.66 nM | 5.5 nM
CAGGAUAGAGGAUAUACAUAGAUACAGAUUCGUGUGAUCCUACAUGAGGAUCACCCAUGUAGAAGGCUAUCCUG | 213 nM | 15.9 nM | – | –
GACAUGGUCUAGAAGGGCUAUCUAUUUAAGUACGAUUUAGAACAGCAUAGCAGGAUAUGGCUAACAUGAGGAUCACCCAUGUUC | – | – | 40.5 nM | 18.7 nM
AAAUAAGUUGCAGGAUAUUAUUUAUAAUAUAUAUAAGAAGGGCAACAAACCUCACAUGAGGAUCACCCAUGUACCCAUGCAUCU | 109 nM | 44.8 nM | – | –
GGGUACAUCGGAGGAUAUCAUGUAAAUACAUGAGGAUCACCCAUGUCGAUGGAGACAUCGAAGAUUGAGAAGGCCGAUGUACCG | – | – | 16.8 nM | 5.6 nM

Sequence | apparent Kd [1] | apparent Kd [2] | apparent Kd [3] | apparent Kd [4]
GCGUCGUCGACUGAUAACAAGCCUAGAAGGCGGACAUGAGGAUCACCCAUGUCUGAUCCUCGGCCCGAGGAUAUAGGUUAAUGG | 28.6 nM | 13.4 nM | – | –
UCAGUAGAGUCAGGAUAUACGUCCAAAUUUCCUCACAUGAGGAUCACCCAUGUAGAAGGGACUCUACUGUAAGUCGGAAACGAC | 7.42 nM | 31 nM | – | –
UAAAUAAUGUAAGGAUAUACAUGAGGAAUUCUCGUAGAAGGUACAUGACAUGAGGAUCACCCAUGUAUCGCUCAGUAGAGCGUA | – | – | 152 nM | 311 nM
UAUAUAUAGUAAGGAUAUGUAUAUAUUGUAUAAACAGAAGGUACUGACAUGAGGAUCACCCAUGUUUUAGUGUGGGCAUGUAGA | 76.5 nM | 121 nM | – | –
GUCAGCUCGUGAGGAUAUUCAACACUGCUUCGGCAGUGUAUUAAGAUCACAUGAGGAUCACCCAUGUAGAAGGCACGAGCUGAU | 5.79 nM | 10.8 nM | – | –
CGGUGCUGAGGAUAUACAUGAGGAUCACCCAUGUGUGCCAGCUAGCUGACUGGCACUUGUAGAAGGCAGUACUG | 12.7 nM | 24.2 nM | – | –
GCAGUACGCCUGGCAAUUUGCAAGCAGGAUAUCAGGCACCGUGAGACAUGAGGAUCACCCAUGUCUGAGAAGGGCUGGAGUUGC | 9.68 nM | 18.9 nM | – | –
GGACAUCCCACAGGAUAUGCUGGACUUUGUCCAGCAGAAGGGUGAAAUACAUGAGGAUCACCCAUGUGGAUGUCCAUAUUUAAU | – | – | 747 nM | 253 nM
GGAGCCGGCCUAGGAUAUUUCAUAUUUAAACAUGAGGAUCACCCAUGUAGGCCAGAAGGCCUUGGGAAGAAGGAGGUCGGCUCC | – | – | 88.1 nM | 17.5 nM
AACCUAUUACAGAAGGCCAGCUACAUGAGGAUCACCCAUGUCGAGUCAUGGAGGAUAUGUAGUAAUUUACUCACAAAUAAGUGC | – | – | 33.6 nM | 5.16 nM
GACUUGUAAGGAUAUCGUGCAAGUUUCAAAAGAGGCUUGUGCGAGAAGGUACAUGAGGAUCACCCAUGUAGGUU | 27 nM | 56.6 nM | – | –
UUGUUGUGAGGAUAUCCAAUAUAUGACAUGAGGAUCACCCAUGUUUCCACUCGUACCUCCGGAGAAGGCACUUGGU | 35.5 nM | 29.1 nM | – | –
UUCAAAUUCGUAGGAUAUGUAUAAAUUUUCUACAUGAGGAUCACCCAUGUUACCAUUUUAAAUUGACAGAAGGACGUAAUCUAA | – | – | 22.5 nM | 8.74 nM
UGACGGAGCAGAGGAUAUACAUGAGGAUCACCCAUGUAAAUGAAAGAUAGCAGCAAAGCUGCAAUGUAGAAGGCUGCUCCGUCA | 29.8 nM | 84.9 nM | – | –
CUUUCGUGAGGAUAUCAGUAGUAAAAAAAUAAAAUUACUACUGAGAAGGCACAUGAGGAUCACCCAUGUUCCUC | 21.8 nM | 143 nM | – | –
AAAAGAUGAGGAUAUAUAUGGAAUCCAAGGCAUGUGCUCUCACAUGAGGAUCACCCAUGUAGAAGGCAUCUGCC | 10.1 nM | 13 nM | – | –
UGUGCCUCGAGAGGAUAUUACAUGAGGAUCACCCAUGUAACAGAGGUGGAAACACCUCUGAAAUGUAAGAAGGCUCGAGGCACA | 19.1 nM | 29.6 nM | – | –
UGCGUGUUAGGAUAUCCGCCAAAGACCGACGGUGGAACGCAGGAGAAGGAACAUGAGGAUCACCCAUGUGGGAA | 88.1 nM | 34.3 nM | – | –
CCUUUAAAGAUCCAAAAUUUCAACAUGAGGAUCACCCAUGUGCAGGAUAUCGUGCCAGUGAUGUACGAGAAGGGCAGACUCUGC | 119 nM | 149 nM | – | –
UUAAAUCAUGUAGGAUAUGCAUGGCGAAGCUACGCAGAAGGACAUGAGGAUCACCCAUGUUAAAGCUACCGUAUACGGUGGCAA | 131 nM | 174 nM | – | –
AUUCCUUGUGUUAGGAUAUGUCACUACCGUAUGCGACAGAAGGAACAUGAGGAUCACCCAUGUGAGUUAGCCGA | 87.5 nM | 24.1 nM | – | –
UCGGCGCGAGGAUAUGCGGUUCCUCCCUAGGGCCGGAGCGUACAUGAGGAUCACCCAUGUAGAAGGCGCGCCGC | 12.3 nM | 15 nM | – | –
ACAUGAGGAUCACCCAUGUUCGUUGAAGAAGGUACCAUUUACUUUAGUAGUAUUAAUUUAUUUGGUAAGGAUAUUCUCAUAAUU | – | – | 15.9 nM | 7.75 nM
AGAUAAUAGCAGAAGGGCCAUGGACAUGAGGAUCACCCAUGUAACGGUGGACUCAUUUGUGAAGGGCAGGAUAUGCAAUAAAGA | 160 nM | 13.4 nM | – | –
